According to ChEMBL document CHEMBL3745596, “Chlorophenoxy aminoalkyl derivatives as histamine H(3)R ligands and antiseizure agents” (Bioorg Med Chem, 2016):
Active and inactive are the calls of the source.

Assays:
Mus musculus [1] = test: Anticonvulsant activity in CF1 albino mouse assessed as protection against subcutaneous pentetrazole-induced seizure at 30 mg/kg, ip after 0.5 hrs; assay type: functional, organism-based
Procedure, shortened: (§1)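 Male CF-1 mice, ip in 0.5% methylcellulose; pentetrazole at CD97 (85 mg/kg) injected subcutaneously in a loose fold of neck skin. Observed 30 min; absence of even a threshold seizure (single clonic spasm lasting at least 5 s) counted as protection. Scored protected/tested, or ED50.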

Mus musculus [2] = test: Neurotoxicity in CF1 albino mouse assessed as unable to grasp rotarod and death at 100 mg/kg, ip after 0.5 hrs by rotarod test; assay type: toxicity, organism-based; conditions: in vivo
Procedure, shortened: (§2)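 Male albino CF-1 mice dosed ip with compound suspended in 0.5% methylcellulose, then placed on a 1-inch knurled plastic rod turning at 6 rpm. A fall three times within 1 min counted as neurotoxicity. Observations were made at 0.5 h and 4 h after dosing. Result given as animals showing toxicity per animals tested, with the kind of toxicity recorded.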

[3] = Antiproliferative activity against human IMR32 cells assessed as cell viability after 48 hrs by formazan EZ4U dye based assay; conditions: IMR-32, 48 h
Procedure, shortened: (§3)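 HEK-293 (1.5 × 10⁴/well) or IMR-32 (2 × 10⁴/well) cells in DMEM with 10% FBS, 37 °C, 5% CO₂, grown 24 h to about 60% confluence; compounds 0.01–250 µM final, DMSO at most 1%, 48 h.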

Mus musculus [4] = test: Neurotoxicity in CF1 albino mouse at 30 mg/kg, ip after 0.5 hrs by rotarod test; assay type: toxicity, organism-based; conditions: in vivo
Procedure, shortened: (§4)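 Rotarod neurotoxicity in male albino CF-1 mice dosed ip with compound suspended in 0.5% methylcellulose. Animal placed on a 1 inch diameter knurled plastic rod rotating at 6 rpm. Neurotoxicity scored when the animal falls off three times within 1 min. Readout is number of animals toxic/number tested at the stated time after dosing. TD50 with 95% confidence interval from the quantitative study.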

Mus musculus [5] = test: Neurotoxicity in CF1 albino mouse at 10 mg/kg, ip after 0.5 hrs by rotarod test; assay type: toxicity, organism-based; conditions: in vivo
Procedure, shortened: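 Rotarod neurotoxicity in male CF-1 mice dosed ip as 0.5% methylcellulose suspension: mouse placed on 1 inch knurled rod rotating at 6 rpm; toxicity when the animal falls off three times within 1 min, with other signs noted. Scored as toxic/tested at 0.5 h and 4 h.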

Mus musculus [6] = test: Neurotoxicity in CF1 albino mouse at 3 mg/kg, ip after 0.5 hrs by rotarod test; assay type: toxicity, organism-based; conditions: in vivo; procedure, shortened: as §4
Mus musculus [7] = test: Anticonvulsant activity in CF1 albino mouse assessed as protection against maximal electroshock-induced seizure at 30 mg/kg, ip after 4 hrs; assay type: functional, organism-based
Procedure, shortened: (§5)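 Male CF-1 mice dosed ip as suspension in 0.5% methylcellulose. Corneal electrodes deliver 60 Hz alternating current, 50 mA for […], after a drop of 0.5% tetracaine HCl in 0.9% NaCl per eye. Protection means abolition of hindlimb tonic extension; scored as protected/tested, or ED50 with 95% confidence interval.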

Mus musculus [8] = test: Neurotoxicity in CF1 albino mouse at 300 mg/kg, ip after 4 hrs by rotarod test; assay type: toxicity, organism-based; conditions: in vivo; procedure, shortened: as §4
Cytochrome P450 3A4 = Cytochrome P450 3A4 (Homo sapiens, UniProt P08684); test: Inhibition of CYP3A4 (unknown origin) up to 10 uM; assay type: ADME
Chain of Cytochrome P450 3A4 (P08684 whole entry): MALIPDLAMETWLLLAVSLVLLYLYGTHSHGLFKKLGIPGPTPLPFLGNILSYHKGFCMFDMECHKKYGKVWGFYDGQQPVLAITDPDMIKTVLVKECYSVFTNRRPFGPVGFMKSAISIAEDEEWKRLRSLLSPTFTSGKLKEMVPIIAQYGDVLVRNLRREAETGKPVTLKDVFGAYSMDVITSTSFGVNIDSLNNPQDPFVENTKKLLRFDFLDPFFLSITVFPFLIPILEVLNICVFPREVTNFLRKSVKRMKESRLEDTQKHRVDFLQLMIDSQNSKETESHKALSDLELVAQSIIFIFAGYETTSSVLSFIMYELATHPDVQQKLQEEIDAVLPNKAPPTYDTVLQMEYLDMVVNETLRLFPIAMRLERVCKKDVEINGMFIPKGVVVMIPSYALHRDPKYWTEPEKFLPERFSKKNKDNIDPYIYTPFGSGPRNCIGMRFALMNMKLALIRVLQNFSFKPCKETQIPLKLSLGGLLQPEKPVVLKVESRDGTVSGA

Histamine H3 receptor [9] = molecular target: T1, Histamine H3 receptor (Homo sapiens, UniProt Q9Y5N1); test: Antagonist activity at human recombinant histamine H3 receptor expressed in HEK293 cells assessed as inhibition of forskolin/(R)(-)-alpha-methylhistamine-induced cAMP accumulation after 1 hr by TR-FRET immunoassay; assay type: functional, cell-based
T1 sequence (Q9Y5N1 whole entry): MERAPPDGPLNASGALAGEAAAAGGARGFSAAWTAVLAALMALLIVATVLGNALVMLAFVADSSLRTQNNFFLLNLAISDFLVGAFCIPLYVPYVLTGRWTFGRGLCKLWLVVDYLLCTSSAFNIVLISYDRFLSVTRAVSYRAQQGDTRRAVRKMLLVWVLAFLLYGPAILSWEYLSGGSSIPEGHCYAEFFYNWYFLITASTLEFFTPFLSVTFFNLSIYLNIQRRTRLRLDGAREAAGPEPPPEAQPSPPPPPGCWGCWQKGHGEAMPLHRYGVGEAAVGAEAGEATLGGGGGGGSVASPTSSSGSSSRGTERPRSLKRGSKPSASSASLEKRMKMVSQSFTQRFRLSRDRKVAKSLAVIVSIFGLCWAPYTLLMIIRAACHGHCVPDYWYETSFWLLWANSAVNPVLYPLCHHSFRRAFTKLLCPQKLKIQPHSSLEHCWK
Procedure, shortened: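 HEK293 cells stably expressing hH3R, stimulated 30 min at room temperature with (R)(-)-α-methylhistamine (15 nM), forskolin and antagonist (0.1 nM–10 µM range) added together. cAMP read by TR-FRET (Eu-cAMP tracer, ULight anti-cAMP antibody, 1 h), converted via cAMP standard curve to % maximal response. Sigmoidal dose–response fit; mean of three experiments, each in triplicate.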

Mus musculus [10] = test: Anticonvulsant activity in CF1 albino mouse assessed as protection against maximal electroshock-induced seizure at 30 mg/kg, ip after 0.5 hrs; assay type: functional, organism-based; procedure, shortened: as §5
Mus musculus [11] = test: Anticonvulsant activity in CF1 albino mouse assessed as protection against subcutaneous pentetrazole-induced seizure at 30 mg/kg, ip after 4 hrs; assay type: functional, organism-based; procedure, shortened: as §1
Liver microsome = test: Drug metabolism in human liver microsomes after 2 hrs by UPLC-MS/MS analysis; assay type: ADME
Procedure, shortened: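 Pooled adult male and female human liver microsomes 1 mg/mL in 0.1 M Tris–HCl pH 7.4 with NADPH regeneration system; started after 5 min preincubation at 37 °C, incubated 2 h at 37 °C, stopped with cold methanol, centrifuged, supernatant analysed by UPLC with ESI tandem quadrupole MS.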

Mus musculus [12] = test: Anticonvulsant activity in CF1 albino mouse assessed as protection against maximal electroshock-induced seizure at 100 mg/kg, ip after 4 hrs; assay type: functional, organism-based; procedure, shortened: as §5
Mus musculus [13] = test: Anticonvulsant activity in CF1 albino mouse assessed as protection against maximal electroshock-induced seizure at 3 mg/kg, ip after 0.5 hrs; assay type: functional, organism-based; procedure, shortened: as §5
Mus musculus [14] = test: Neurotoxicity in CF1 albino mouse at 100 mg/kg, ip after 4 hrs by rotarod test; assay type: toxicity, organism-based; conditions: in vivo; procedure, shortened: as §4
Mus musculus [15] = test: Neurotoxicity in CF1 albino mouse at 30 mg/kg, ip after 4 hrs by rotarod test; assay type: toxicity, organism-based; conditions: in vivo; procedure, shortened: as §4
Mus musculus [16] = test: Anticonvulsant activity in CF1 albino mouse assessed as protection against maximal electroshock-induced seizure at 10 mg/kg, ip after 0.5 hrs; assay type: functional, organism-based; procedure, shortened: as §5
Histamine H3 receptor [17] = molecular target: T1, Histamine H3 receptor; test: Displacement of [3H]-Nalpha-methylhistamine from human recombinant histamine H3 receptor expressed in HEK293 cells after 90 mins; assay type: cell-based
Mus musculus [18] = test: Neurotoxicity in CF1 albino mouse assessed as death at 300 mg/kg, ip after 0.5 hrs by rotarod test; assay type: toxicity, organism-based; conditions: in vivo; procedure, shortened: as §2
HEK293 = test: Antiproliferative activity against human HEK293 cells assessed as cell viability after 48 hrs by formazan EZ4U dye based assay; conditions: HEK293, 48 h; procedure, shortened: as §3
Mus musculus [19] = test: Anticonvulsant activity in CF1 albino mouse assessed as protection against maximal electroshock-induced seizure at 100 mg/kg, ip after 0.5 hrs; assay type: functional, organism-based; procedure, shortened: as §5
Rattus norvegicus = test: Anticonvulsant activity in Sprague-Dawley rat assessed as protection against maximal electroshock-induced seizure at 30 mg/kg, po; assay type: functional

SMILES: Clc1ccc(OCCCCCCCN2CCCCC2)cc1.O=C(O)C(=O)O
- Activity (Mus musculus [1]): inactive
- Activity (Mus musculus [2]): Toxic
- IC50 [3]: 15.5 µM
- Activity (Mus musculus [4]): Non-toxic
- Activity (Mus musculus [5]): Non-toxic
- Activity (Mus musculus [6]): Non-toxic
- Activity (Mus musculus [7]): inactive
- Activity (Mus musculus [8]): Non-toxic
- inhibition (INH) (Cytochrome P450 3A4): Not Active
- EC50 (Histamine H3 receptor [9]): 0.075 µM
- Activity (Mus musculus [10]): Active
- Activity (Mus musculus [11]): inactive
- Drug metabolism (Liver microsome): metabolite_detected
- Activity (Mus musculus [12]): Active
- Activity (Mus musculus [13]): inactive
- Activity (Mus musculus [14]): Non-toxic
- Activity (Mus musculus [15]): Non-toxic
- Activity (Mus musculus [16]): inactive
- Ki (Histamine H3 receptor [17]): 0.128 µM
- Activity (Mus musculus [18]): Toxic
- IC50 (HEK293): 33.6 µM
- Activity (Mus musculus [19]): Active
- Activity (Rattus norvegicus): 25%
